≈ marks a conversion by molar mass, not a printed value. Calls of active or inactive are those of the source. The rule behind the calls is not given here.
Tests used:
[1] = tested on: Proteus hauseri; assay: Antibacterial activity against Proteus hauseri ATCC 13315 by broth microdilution method; type: functional
In short: (§1)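 Broth microdilution per NCCLS. Compounds dissolved in DMSO as 10 mg/mL stock, diluted in Mueller Hinton broth (bacteria) or Sabouraud dextrose broth (fungi). Amikacin served as the positive control for bacteria and nystatin for fungi.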

[2] = tested on: Staphylococcus aureus; assay: Antibacterial activity against Staphylococcus aureus ATCC 6538 by broth microdilution method; type: functional; in short: as §1
[3] = tested on: Kocuria rhizophila; assay: Antibacterial activity against Kocuria rhizophila ATCC 9341 by broth microdilution method; type: functional; details: DC2201; in short: as §1
[4] = tested on: Micrococcus luteus; assay: Antibacterial activity against Micrococcus luteus ATCC 10240 by broth microdilution method; type: functional; in short: as §1
[5] = tested on: Micrococcus luteus; assay: Antibacterial activity against Micrococcus luteus ATCC 4698 by broth microdilution method; type: functional; details: NCTC 2665; in short: as §1
[6] = tested on: Clostridium sporogenes; assay: Antibacterial activity against Clostridium sporogenes ATCC 19404 by broth microdilution method; type: functional; in short: as §1
[7] = tested on: Escherichia coli; assay: Antibacterial activity against Escherichia coli ATCC 25922 by broth microdilution method; type: functional; in short: as §1
[8] = tested on: Bacillus spizizenii; assay: Antibacterial activity against Bacillus subtilis ATCC 6633 by broth microdilution method; type: functional; in short: as §1
[9] = tested on: Salmonella enteritidis; assay: Antibacterial activity against Salmonella enterica subsp. enterica serovar Enteritidis ATCC 13076 by broth microdilution method; type: functional; in short: as §1
[10] = tested on: Pseudomonas aeruginosa; assay: Antibacterial activity against Pseudomonas aeruginosa ATCC 9027 by broth microdilution method; type: functional; in short: as §1
[11] = tested on: Saccharomyces cerevisiae; assay: Antifungal activity against Saccharomyces cerevisiae ATCC 9763 by broth microdilution method; type: functional; in short: as §1
[12] = tested on: Candida albicans; assay: Antifungal activity against Candida albicans ATCC 10231 by broth microdilution method; type: functional; in short: as §1
[13] = tested on: Aspergillus brasiliensis; assay: Antifungal activity against Aspergillus brasiliensis ATCC 16404 by broth microdilution method; type: functional; in short: as §1
[14] = tested on: HaCaT; assay: Cytotoxicity against human HaCaT cells after 72 hrs by MTT assay; type: cell-based; details: for IC50: Homo sapiens, HaCaT; for IC30: human, hacat
In short: (§2)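 Seeding in 96-well plates at 1000 (NCI-H460), 2000 (NCI-H460/R) or 4000 (HaCaT) cells/well, treated after 24 h for 72 h. MTT at 0.4 mg/mL final, 4 h at 37 °C. Formazan dissolved in DMSO, absorbance read at 540 nm. Inhibition % = (1 − A treated/A untreated)×100. IC30 and IC50 obtained by linear regression.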

[15] = tested on: NCI-H460; assay: Cytotoxicity against human NCI-H460 cells after 72 hrs by MTT assay; type: functional, cell-based; details: NCI-H460, 72 h; in short: as §2
[16] = tested on: NCI-H460; assay: Cytotoxicity against multidrug resistant human NCI-H460 cells after 72 hrs by MTT assay; type: functional, cell-based; details: NCI-H460, 72 h; in short: as §2
[17] = tested on: HaCaT; assay: Induction of apoptosis in human HaCaT cells assessed as dead cells at 25 uM after 72 hrs by annexin-V/propidium iodide staining-based flow cytometric analysis (reference value: 2.8%); type: cell-based
[18] = tested on: HaCaT; assay: Induction of apoptosis in human HaCaT cells assessed as late apoptotic/necrotic cells at 25 uM after 72 hrs by annexin-V/propidium iodide staining-based flow cytometric analysis (reference value: 0.2%); type: cell-based
[19] = tested on: NCI-H460; assay: Induction of apoptosis in human NCI-H460 cells assessed as late apoptotic/necrotic cells at 25 uM after 72 hrs by annexin-V/propidium iodide staining-based flow cytometric analysis (reference value: 0.2%); type: functional
[20] = tested on: NCI-H460; assay: Induction of apoptosis in multidrug resistant human NCI-H460 cells assessed as late apoptotic/necrotic cells at 25 uM after 72 hrs by annexin-V/propidium iodide staining-based flow cytometric analysis (reference value: 1%); type: functional
[21] = tested on: NCI-H460; assay: Induction of apoptosis in multidrug resistant human NCI-H460 cells assessed as early apoptotic cells at 25 uM after 72 hrs by annexin-V/propidium iodide staining-based flow cytometric analysis (reference value: 1.1%); type: functional
[22] = tested on: NCI-H460; assay: Induction of apoptosis in multidrug resistant human NCI-H460 cells assessed as dead cells at 25 uM after 72 hrs by annexin-V/propidium iodide staining-based flow cytometric analysis (reference value: 1.5%); type: functional
[23] = tested on: NCI-H460; assay: Induction of superoxide anion generation in multidrug resistant human NCI-H460 cells at 25 uM after 72 hrs by DHE staining-based flow cytometric analysis relative to control; type: functional, cell-based
In short: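 Seeded as for cell death (50,000 or 100,000 cells/well), treated 72 h at 25 µM, with CDDP 5 µM as control. Adherent cells trypsinized and loaded with 1 µM DHE for 30 min at 37 °C in the dark, then washed twice in PBS. Flow cytometry at ex 488/em 585 nm (FL2-H). Mean fluorescence intensity corrected for autofluorescence and compared with untreated control.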

[24] = tested on: NCI-H460; assay: Induction of apoptosis in human NCI-H460 cells assessed as dead cells at 25 uM after 72 hrs by annexin-V/propidium iodide staining-based flow cytometric analysis (reference value: 1.2%); type: functional
[25] = tested on: NCI-H460; assay: Induction of apoptosis in multidrug resistant human NCI-H460 cells assessed as live cells at 25 uM after 72 hrs by annexin-V/propidium iodide staining-based flow cytometric analysis (reference value: 96.4%); type: functional
[26] = tested on: NCI-H460; assay: Induction of apoptosis in human NCI-H460 cells assessed as early apoptotic cells at 25 uM after 72 hrs by annexin-V/propidium iodide staining-based flow cytometric analysis (reference value: 0.3%); type: functional
[27] = tested on: HaCaT; assay: Induction of apoptosis in human HaCaT cells assessed as early apoptotic cells at 25 uM after 72 hrs by annexin-V/propidium iodide staining-based flow cytometric analysis (reference value: 0.2%); type: cell-based
[28] = Induction of apoptosis in human HaCaT cells assessed as live cells at 25 uM after 72 hrs by annexin-V/propidium iodide staining-based flow cytometric analysis (reference value: 96.8%); type: cell-based; details: read-out: Activity
[29] = tested on: NCI-H460; assay: Induction of apoptosis in human NCI-H460 cells assessed as live cells at 25 uM after 72 hrs by annexin-V/propidium iodide staining-based flow cytometric analysis (reference value: 98.3%); type: functional

Row | Compound | MIC [1] [µM] | MIC [2] [µM] | MIC [3] [µM] | MIC [4] [µM] | MIC [5] [µM] | MIC [6] [µM] | MIC [7] [µM] | MIC [8] [µM] | MIC [9] [µM] | MIC [10] [µM] | MIC [11] [µM] | MIC [12] [µM] | MIC [13] [µM] | IC50 [14] [µM] | IC30 [14] [µM] | IC30 [15] [µM] | IC50 [15] [µM] | IC30 [16] [µM] | IC50 [16] [µM] | further results
1 | NCC[C@H](O)C(=O)N[C@@H]1C[C@H](N)[C@@H](O[C@H]2O[C@H](CN)[C@@H](O)[C@H](O)[C@H]2O)[C@H](O)[C@H]1O[C@H]1O[C@H](CO)[C@@H](O)[C@H](N)[C@H]1O [AMIKACIN] | 12 (≈ 7.03 µg/mL) | 19 (≈ 11.1 µg/mL) | 3 (≈ 1.76 µg/mL) | 14 (≈ 8.2 µg/mL) | 3 (≈ 1.76 µg/mL) | 26 (≈ 15.2 µg/mL) | 9 (≈ 5.27 µg/mL) | 72 (≈ 42.2 µg/mL) | 14 (≈ 8.2 µg/mL) | 85 (≈ 49.8 µg/mL) | – | – | – | – | – | – | – | – | – | –
2 | NYSTATIN | – | – | – | – | – | – | – | – | – | – | 1350 | 2700 | 1350 | – | – | – | – | – | – | –
3 | CNC1=CC(=O)C(C(C)(C)C)=CC1=O | 813 (≈ 157 µg/mL) | 25 (≈ 4.83 µg/mL) | 409 (≈ 79 µg/mL) | 103 (≈ 19.9 µg/mL) | 831 (≈ 161 µg/mL) | 813 (≈ 157 µg/mL) | 104 (≈ 20.1 µg/mL) | 813 (≈ 157 µg/mL) | 813 (≈ 157 µg/mL) | 1620 (≈ 313 µg/mL) | 1620 (≈ 313 µg/mL) | 1620 (≈ 313 µg/mL) | 51 (≈ 9.86 µg/mL) | 28 | 17 | 34 | 63 | 31 | 58 | –
4 | CNC1=CC(=O)C=C(C(C)(C)C)C1=O | 1620 (≈ 313 µg/mL) | 51 (≈ 9.86 µg/mL) | 813 (≈ 157 µg/mL) | 202 (≈ 39 µg/mL) | 1620 (≈ 313 µg/mL) | 1620 (≈ 313 µg/mL) | 202 (≈ 39 µg/mL) | 1620 (≈ 313 µg/mL) | 1620 (≈ 313 µg/mL) | 3240 (≈ 626 µg/mL) | 3240 (≈ 626 µg/mL) | 1620 (≈ 313 µg/mL) | 103 (≈ 19.9 µg/mL) | 10 | 8 | 14 | 25 | 15 | 23 | –
5 | CCCCCCCCNC1=CC(=O)C(C[C@]2(C)[C@@H](C)CC[C@]3(C)C(C)=CCC[C@@H]23)=CC1=O | – | – | – | – | – | – | – | – | – | – | – | – | – | > 100 | > 100 | > 100 | > 100 | > 100 | > 100 | Activity [17]: 5.8%; Activity [18]: 0.7%; Activity [19]: 0.3%; Activity [20]: 0.7%; Activity [21]: 0.1%; Activity [22]: 3.1%; Activity [23]: inactive; Activity [24]: 4.6%; Activity [25]: 96.1%; Activity [26]: 0%; Activity [27]: 0.1%; viability at 72 h, 25 µM [28]: 93.4%; Activity [29]: 95.1%
6 | CCCCNC1=CC(=O)C=C(C(C)(C)C)C1=O | – | 9 (≈ 2.12 µg/mL) | – | 9 (≈ 2.12 µg/mL) | 154 (≈ 36.2 µg/mL) | 1240 (≈ 291 µg/mL) | 9 (≈ 2.12 µg/mL) | 1240 (≈ 291 µg/mL) | 620 (≈ 146 µg/mL) | 620 (≈ 146 µg/mL) | 154 (≈ 36.2 µg/mL) | 77 (≈ 18.1 µg/mL) | 620 (≈ 146 µg/mL) | 11 | 7 | 4 | 14 | 4 | 13 | –

Reference: ChEMBL document CHEMBL3822380, “Simple avarone mimetics as selective agents against multidrug resistant cancer cells” (Eur J Med Chem, 2016)
